For assay [1], the system named is Mus musculus. Description: Inhibitory ratio of TPA-induced edema in presence of drug to TPA-induced edema in ICR mouse. Type of assay: functional. In a few lines: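 Topical sample at 1.0 mg/ear, or CHCl3-MeOH (1:1, 20 µL) vehicle control, given about 30 min before TPA (1.7 nmol in 20 µL acetone) on the right ear of female ICR mice. Ear thickness was gauged before and 6 h after TPA. InhR = [(Edema A − Edema B)/Edema A] × 100. Mean of five mice, Student's t-test.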

Assay [2] deals with Mus musculus. Description: Antiinflammatory activity in ICR mouse assessed as inhibition of TPA-induced edema per ear applied topically 30 mins before TPA treatment. It is filed as functional. Put shortly:
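Female SPF ICR mice. TPA (1.7 nmol, 1 µg) in 20 µL acetone was applied to the right ear only, 10 µL to each of the inner and outer surfaces. Sample or vehicle (CHCl3-MeOH 1:1, 20 µL) was applied topically about 30 min beforehand. Ear thickness was read with a pocket gauge before and 6 h after TPA. ID50 came from probit-graphic interpolation across four dose levels, five mice each.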

As to `C[C@@H]1O[C@@H](O[C@H]2[C@H](O[C@H]3CC[C@]4(C)[C@H]5CC=C6[C@@H]7CC(C)(C)CC[C@]7(C(=O)O[C@@H]7OC[C@H](O)[C@H](O)[C@H]7O[C@@H]7O[C@@H](C)[C@H](O[C@@H]8O[C@H](CO)[C@@H](O)[C@H](O)[C@H]8O)[C@@H](O)[C@H]7O)CC[C@@]6(C)[C@]5(C)CC[C@H]4C3(C)C)O[C@H](CO)[C@@H](O[C@@H]3OC[C@@H](O)[C@H](O)[C@H]3O)[C@@H]2O)[C@H](O)[C@H](O)[C@H]1O` [HELIANTHOSIDE 1], the Ratio in the assay on Mus musculus [1] stood at 71%. Further, in the assay with Mus musculus [2], the ID50 was determined as 144 nmol.

As for `C[C@@H]1O[C@@H](O[C@@H]2[C@@H](O)[C@H](O[C@H]3CC[C@]4(C)[C@H]5CC=C6[C@@H]7CC(C)(C)CC[C@]7(C(=O)O[C@@H]7OC[C@H](O)[C@H](O)[C@H]7O[C@@H]7O[C@@H](C)[C@H](O[C@@H]8O[C@H](CO)[C@@H](O)[C@H](O)[C@H]8O)[C@@H](O)[C@H]7O)[C@H](O)C[C@@]6(C)[C@]5(C)CC[C@H]4C3(C)C)O[C@H](CO)[C@H]2O[C@@H]2OC[C@@H](O)[C@H](O)[C@H]2O)[C@H](O)[C@H](O)[C@H]1O` [HELIANTHOSIDE 2], the Ratio in the assay on Mus musculus [1] is 77%. Besides, the ID50 in the assay with Mus musculus [2] was determined as 135 nmol.

`C[C@@H]1O[C@@H](O[C@H]2[C@H](O[C@H]3CC[C@]4(C)[C@H]5CC=C6[C@@H]7CC(C)(C)CC[C@]7(C(=O)O[C@@H]7O[C@H](CO)[C@@H](O)[C@H](O)[C@H]7O[C@@H]7O[C@@H](C)[C@H](O[C@@H]8O[C@H](CO)[C@@H](O)[C@H](O)[C@H]8O)[C@@H](O)[C@H]7O)[C@H](O)C[C@@]6(C)[C@]5(C)CC[C@H]4C3(C)C)O[C@H](CO)[C@@H](O[C@@H]3OC[C@@H](O)[C@H](O)[C@H]3O)[C@@H]2O)[C@H](O)[C@H](O)[C@H]1O` [HELIANTHOSIDE 3]: in the assay on Mus musculus [1], the Ratio came to 73%. In addition, in the assay on Mus musculus [2], the ID50 was found to be 156 nmol.

Consider `C[C@@H]1O[C@@H](O[C@@H]2[C@@H](O)[C@H](O[C@H]3CC[C@@]4(C)[C@@H](CC[C@]5(C)[C@@H]4CC=C4[C@@H]6CC(C)(C)CC[C@]6(C(=O)O[C@@H]6OC[C@@H](O)[C@H](O)[C@H]6O[C@@H]6O[C@@H](C)[C@H](O[C@@H]7O[C@H](CO)[C@@H](O)[C@H](O)[C@H]7O)[C@@H](O)[C@H]6O)[C@H](O)C[C@]45C)[C@]3(C)CO)O[C@H](CO)[C@H]2O[C@@H]2OC[C@@H](O)[C@H](O)[C@H]2O)[C@H](O)[C@H](O)[C@H]1O` [HELIANTHOSIDE 4], for which the Ratio with Mus musculus [1] is on record as 75%. For the same compound, the ID50 in the assay on Mus musculus [2] was determined as 262 nmol.

For the compound `C[C@@H]1O[C@@H](O[C@@H]2[C@@H](O)[C@H](O[C@H]3CC[C@]4(C)[C@H]5CC=C6[C@@H]7CC(C)(C)CC[C@]7(C(=O)O[C@@H]7O[C@H](CO)[C@@H](O)[C@H](O)[C@H]7O[C@@H]7O[C@@H](C)[C@H](O)[C@@H](O)[C@H]7O)[C@H](O)C[C@@]6(C)[C@]5(C)CC[C@H]4C3(C)C)O[C@H](CO)[C@H]2O[C@@H]2OC[C@@H](O)[C@H](O)[C@H]2O)[C@H](O)[C@H](O)[C@H]1O` [HELIANTHOSIDE 5], the Ratio in the assay with Mus musculus [1] is 63%. For the same compound, the ID50 with Mus musculus [2] is reported as 155 nmol.

`C[C@@H]1O[C@@H](O[C@H]2CC[C@]3(C)[C@H]4CC=C5[C@@H]6CC(C)(C)CC[C@]6(C(=O)OC6OC[C@@H](O)[C@@H](O)[C@@H]6O[C@@H]6O[C@@H](C)[C@H](O[C@@H]7O[C@H](CO)[C@@H](O)[C@H](O)[C@H]7O)[C@@H](O)[C@H]6O)[C@H](O)C[C@@]5(C)[C@]4(C)CC[C@H]3C2(C)C)[C@H](O)[C@H](O)[C@H]1OC1OC[C@@H](O)[C@H](O)[C@H]1O` (stereo partly specified) [HELIANTHOSIDE B]: in the assay on Mus musculus [1], the Ratio amounted to 80%. For the same compound, the ID50 with Mus musculus [2] amounted to 65 nmol.

In the case of `C[C@]12CCC(=O)C=C1CC[C@@H]1[C@@H]2[C@@H](O)C[C@@]2(C)[C@H]1CC[C@]2(O)C(=O)CO` [HYDROCORTISONE], the Ratio in the assay on Mus musculus [1] amounted to 99%. Also, in the assay on Mus musculus [2], the ID50 was 83 nmol.

In the case of `COc1ccc2c(c1)c(CC(=O)O)c(C)n2C(=O)c1ccc(Cl)cc1` [INDOMETHACIN], the Ratio in the assay on Mus musculus [1] was 96%. For the same compound, in the assay on Mus musculus [2], the ID50 is given as 838 nmol.

Values taken from ChEMBL document CHEMBL1139893, “Triterpene glycosides from the flower petals of sunflower (Helianthus annuus) and their anti-inflammatory activity” (2007).
